From ChEMBL document CHEMBL1126298, “New triazine derivatives as potent modulators of multidrug resistance” (1992) come the findings set out here.

The subject of experiment [1] is DC3F/AD. Put plainly: In vitro activity in DC-3F/AD cell line Ratio of IC50(actinomycin D alone) / IC50(actinomycin D + modulator) at a concentration of 10 uM.
For experiment [2], the system named is DC3F/AD. The experiment can be described thus: In vitro activity in DC-3F/AD cell line(Ratio of IC50(actinomycin D alone) / IC50(actinomycin D + modulator) at a concentration of 5 uM.
The test system of experiment [3] is KB. Put plainly: Percent of cell viability remaining after incubating the cells with the modulator alone. It is filed as functional, Homo sapiens. More on the design: concentration or dose not given beside the values. The essentials:
(§1)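 Cells were grown with modulator alone for 4 days under the same conditions as the chemosensitivity assay, and read by MTT. Viability = (absorbance with modulator/absorbance of control cells) × 100. "tox" marks viability below 25%.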

In experiment [4] the test system is DC3F/AD. Put plainly: Increase in adriamycin uptake in modulator-treated cells relative to untreated cells at a concentration of 5 uM. It is filed as functional, Cricetulus griseus. The essentials:
(§2)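 DC-3F/AD or KB-A1 cells (5 × 10⁶/mL) were incubated at 37 °C for 5 h with 50 μM adriamycin plus modulator (2.5–10 μM range). ADR fluorescence of 10 000 cells was read by flow cytometry at 4 °C with 488 nm argon-laser excitation. The value is the increase in mean fluorescence of treated cells over untreated cells.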

Experiment [5] concerns DC3F/AD. Put plainly: Percent of cell viability remaining after incubating with a 10 uM concentration. It is filed as functional, Cricetulus griseus. Summed up:
as §1

Experiment [6] has as its system P388. The experiment can be described thus: Antitumor activity of vincristine against P388 leukemia cell line in mice at a dose of 50 mg/kg. It is filed as functional, Mus musculus.
Experiment [7] has as its system KB. Put plainly: In vitro activity in KB-A1 cell line activity expressed as fold reversion (Ratio of IC50(adriamycin alone) / IC50(adriamycin + modulator) at a concentration of 5 uM. It is filed as functional, Homo sapiens. The essentials: (§3)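 Human epidermoid KB-A1 cells (Pgp-overexpressing) were grown in RPMI 1640 with 10% FCS and 10 mM HEPES (pH 7.4). They were exposed for 4 days to adriamycin (nine graded concentrations, in triplicate) with or without 5 μM modulator. IC50 was read by the MTT assay. Fold reversion = IC50(ADR alone)/IC50(ADR + modulator).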

Experiment [8] relates to P388. The experiment can be described thus: Antitumor activity of vincristine against P388 leukemia cell line in mice at a dose of 100 mg/kg. It is filed as functional, Mus musculus.
The test system of experiment [9] is DC3F/AD. Put plainly: Increase in adriamycin uptake in modulator-treated cells relative to untreated cells at a concentration of 10 uM. The experiment is classed as functional, Cricetulus griseus. The essentials:
as §2

Experiment [10] deals with KB. The experiment can be described thus: Increase in adriamycin uptake in modulator-treated cells relative to untreated KB-A1 cells at a concentration of 5 uM. It is filed as functional, Homo sapiens. Summed up: as §2
In experiment [11] the test system is DC3F/AD. Put plainly: Percent of cell viability remaining after incubating the cells with the modulator alone a concentration of 5 uM. It is filed as functional, Cricetulus griseus. The essentials: as §1
The test system of experiment [12] is KB. Put plainly: Compound was evaluated for the in vitro activity in KB-A1 cell line)Activity expressed as fold reversion (Ratio of IC50(adriamycin alone) / IC50(adriamycin + modulator) at a concentration of 5 uM. The experiment is classed as functional, Homo sapiens. The essentials:
as §3

Experiment [13] concerns KB. Put plainly: Compound was evaluated for the in vitro activity in KB-A1 cell line. Activity expressed as fold reversion (Ratio of IC50(adriamycin alone) / IC50(adriamycin + modulator) at a concentration of 5 uM. The experiment is classed as functional, Homo sapiens. The essentials: as §3

As usually defined, the T/C is the ratio of treated to control. In the case of `C=CCNc1nc(NCC=C)nc(N2CCC(NCC3c4ccccc4CCc4ccccc43)CC2)n1`, the Fold reversion amounted to 6021 in the experiment on DC3F/AD [1], 3144 in the experiment on DC3F/AD [2] and 252 in the experiment on KB [7]. The values for the Viability in the experiment on KB [3], with DC3F/AD [5] and in the experiment with DC3F/AD [11] were 68%, 54% and 98%, respectively. The Increase in the experiment on DC3F/AD [4] came to 33; in the experiment on DC3F/AD [9], 38.3; in the experiment with KB [10], 53.6. In addition, the T/C in the experiment on P388 [6] turned out to be 161%; in the experiment on P388 [8], 167%.
For the compound `C=CCNc1nc(NCC=C)nc(N2CCC(NCC(c3ccccc3)S(=O)(=O)c3ccccc3)CC2)n1` (stereo not given), the Fold reversion with DC3F/AD [1] is reported as 817; in the experiment with DC3F/AD [2] it was 139; in the experiment with KB [12] it was 277. In addition, the Viability is 115% with KB [3], 92% in the experiment with DC3F/AD [5] and 107% with DC3F/AD [11]. Moreover, the Increase amounted to 21.2 in the experiment with DC3F/AD [4], 29 with DC3F/AD [9] and 41.9 with KB [10].
On to `C=CCNc1nc(NCC)nc(N2CCC(NCC3c4ccccc4CCc4ccccc43)CC2)n1`, for which the results for the Fold reversion in the experiment with DC3F/AD [1], with DC3F/AD [2] and with KB [7] were 10684, 2499 and 201, respectively. For the same compound, the Viability is reported as 58% in the experiment with KB [3], 64% in the experiment on DC3F/AD [5] and 114% in the experiment with DC3F/AD [11]. For the same compound, the Increase in the experiment with DC3F/AD [4] is listed as 23.1; with DC3F/AD [9], 24.9; with KB [10] it was 45.9. Besides, the T/C in the experiment with P388 [6] is reported as 190%; with P388 [8], 174%.
For the compound `C=CCNc1nc(OC)nc(N2CCC(NCC3c4ccccc4CCc4ccccc43)CC2)n1`, the Fold reversion amounted to 1078 with DC3F/AD [1], 1092 with DC3F/AD [2] and 138 in the experiment with KB [7]. Moreover, the results for the Viability in the experiment on KB [3], with DC3F/AD [5] and in the experiment on DC3F/AD [11] were 91%, 79% and 86%, respectively. Also, the Increase with DC3F/AD [4] was 23.9; in the experiment on DC3F/AD [9], 28.5; in the experiment on KB [10], 40.7.
In the case of `C=CCNc1nc(NCC=C)nc(N2CCC(CNC3c4ccccc4CCc4ccccc43)CC2)n1`, the Fold reversion is 544 in the experiment on DC3F/AD [1], 173 in the experiment on DC3F/AD [2] and 126 in the experiment on KB [7]. Also, the Viability came out at 105% in the experiment on KB [3], 72% in the experiment with DC3F/AD [5] and 96% in the experiment on DC3F/AD [11]. The Increase with DC3F/AD [4] is reported as 14; in the experiment with DC3F/AD [9] it was 20.5; in the experiment on KB [10], 29.8.
For the compound `C=CCNc1nc(NCC=C)nc(NCCN2CCN(C3c4ccccc4CCc4ccccc43)CC2)n1`, the Fold reversion with DC3F/AD [1] and in the experiment with KB [13] was below 25 in each case. Besides, the Increase with DC3F/AD [4] amounted to 10.2; with DC3F/AD [9], 10.5; in the experiment on KB [10], 26.2.
For the compound `C=CCN(CC=C)c1nc(N(CC=C)CC=C)nc(N2CCC(NCC(c3ccccc3)c3ccccc3)CC2)n1`, the Fold reversion in the experiment with DC3F/AD [1], in the experiment on DC3F/AD [2] and in the experiment with KB [12] was 1 each time. In addition, the Viability is 78% in the experiment with KB [3], 65% with DC3F/AD [5] and 74% in the experiment on DC3F/AD [11].
On to `C=CCNc1nc(NCC=C)nc(N2CCC(N(C)CC3c4ccccc4CCc4ccccc43)CC2)n1`, for which the Fold reversion came out at 3035 in the experiment with DC3F/AD [1], 834 in the experiment with DC3F/AD [2] and 118 in the experiment with KB [7]. Moreover, the figures for the Viability with KB [3], in the experiment with DC3F/AD [5] and with DC3F/AD [11] were 111%, 69% and 70%, respectively. Besides, the Increase is 17.8 in the experiment on DC3F/AD [4], 21.8 in the experiment on DC3F/AD [9] and 25.6 in the experiment on KB [10].
Regarding `CN(C)c1nc(N(C)C)nc(N2CCC(NCC3c4ccccc4CCc4ccccc43)CC2)n1`, the values for the Fold reversion in the experiment on DC3F/AD [1], in the experiment on DC3F/AD [2] and in the experiment on KB [7] were 544, 187 and 7, respectively. Besides, the Viability is recorded as 28% in the experiment with KB [3], 66% in the experiment with DC3F/AD [5] and 71% in the experiment on DC3F/AD [11]. The Increase stood at 29.4 in the experiment on DC3F/AD [4], 30.6 in the experiment on DC3F/AD [9] and 16.4 in the experiment on KB [10].
For the compound `C=CCNc1nc(NCC=C)nc(N2CCC(NCC3c4ccccc4-c4ccccc43)CC2)n1`, the Fold reversion in the experiment with DC3F/AD [1] came out at 589; in the experiment on DC3F/AD [2], 170; with KB [7] it was 57. In addition, the Viability in the experiment on KB [3] stood at 42%; with DC3F/AD [5], 75%; with DC3F/AD [11], 78%. The Increase in the experiment with DC3F/AD [4] is reported as 19.6; in the experiment on DC3F/AD [9], 23.2; in the experiment on KB [10], 20.6.
Regarding `C=CCNc1nc(NCC=C)nc(N2CCC(NCC3c4ccccc4C=Cc4ccccc43)CC2)n1`, the results for the Fold reversion in the experiment on DC3F/AD [1], in the experiment on DC3F/AD [2] and in the experiment with KB [7] were below 25, 1420 and 640, respectively. Further, the results for the Viability in the experiment on KB [3] and in the experiment on DC3F/AD [11] were 31% and 86%, respectively. Moreover, the Increase stood at 24.5 in the experiment with DC3F/AD [4], 25.8 in the experiment on DC3F/AD [9] and 59.2 with KB [10]. Further, the T/C in the experiment with P388 [6] is recorded as 196%; in the experiment on P388 [8], 172%.
In the case of `C=CCNc1nc(NCC=C)nc(N2CCN(C3c4ccccc4CCc4ccccc43)CC2)n1`, the results for the Fold reversion in the experiment on DC3F/AD [1], in the experiment with DC3F/AD [2] and in the experiment with KB [13] were 455, 309 and 36, respectively. Moreover, the Viability in the experiment on KB [3] was found to be 108%; with DC3F/AD [5] it was 87%; in the experiment on DC3F/AD [11], 92%. The Increase in the experiment on DC3F/AD [4] is listed as 16.9; with DC3F/AD [9] it was 19.3; in the experiment with KB [10], 11.2.
Regarding `C=CCNc1nc(NCC=C)nc(N2CCC(NCC3c4ccccc4CCCc4ccccc43)CC2)n1`, the Fold reversion in the experiment on DC3F/AD [1] was below 25; in the experiment with DC3F/AD [2] it was 2951; with KB [7], 177. In addition, the results for the Viability with KB [3] and in the experiment with DC3F/AD [11] were 89% and 105%, respectively. Further, the Increase with DC3F/AD [4] came out at 22.3; in the experiment on DC3F/AD [9] it was 21.6; with KB [10] it was 44.1. The values for the T/C in the experiment with P388 [6] and in the experiment with P388 [8] were 173% and 186%, respectively.
For the compound `C=CCNc1nc(NCC=C)nc(N2CCC(NCC3c4ccccc4NC(=O)c4ccccc43)CC2)n1` (stereo not given), the Fold reversion is given as 583 in the experiment on DC3F/AD [1], 2 in the experiment with DC3F/AD [2] and 315 in the experiment on KB [7]. For the same compound, the Viability in the experiment on KB [3] is 113%; in the experiment on DC3F/AD [5], 100%; in the experiment on DC3F/AD [11], 106%. The Increase is 2.2 in the experiment with DC3F/AD [4], 41.5 with DC3F/AD [9] and 48.4 in the experiment with KB [10].
On to `C=CCNc1nc(NCC=C)nc(N2CCN(NCC3c4ccccc4CCc4ccccc43)CC2)n1`, for which the Fold reversion in the experiment on DC3F/AD [1] is listed as 1159; in the experiment on DC3F/AD [2], 329; with KB [12] it was 93. The Viability came out at 96% in the experiment with KB [3], 81% with DC3F/AD [5] and 87% in the experiment on DC3F/AD [11]. Also, the figures for the Increase in the experiment with DC3F/AD [4], with DC3F/AD [9] and in the experiment with KB [10] were 21.1, 28.2 and 22.8, respectively.
In the case of `C=CCNc1nc(NCC=C)nc(NCC(O)CN2CCN(C3c4ccccc4CCc4ccccc43)CC2)n1` (stereo not given), the Fold reversion in the experiment on DC3F/AD [1], in the experiment with DC3F/AD [2] and in the experiment with KB [13] was below 25 throughout. For the same compound, the Increase with DC3F/AD [4] came out at 24.3; in the experiment with DC3F/AD [9], 27.6; with KB [10] it was 29.2.
